Experimental data as given in ChEMBL document CHEMBL1770062, “Synthesis and in vitro antitumor activity of new butenolide-containing dithiocarbamates” (Bioorg Med Chem Lett, 2011).

Legend:
Type in all cases: functional, cell-based
[1] = tested on: PC-3; assay: Antitumor activity against human PC3 cells after 72 hrs by MTT assay
Outline: (§1)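 Cells in RPMI 1640 with 10% FBS, 2 mm glutamine, penicillin and streptomycin were seeded at 5 × 10³ per well in 96-well plates. After 24 h at 37 °C the medium was replaced with medium holding compound at several concentrations, and cells were exposed for 72 h. MTT (5 mg/mL stock in PBS) was added for 4 h at 37 °C, formazan was dissolved in DMSO and absorbance read at 490 nm. IC50 was taken from dose–response curves, at least three independent experiments, mean ± SE.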

[2] = tested on: MCF7; assay: Antitumor activity against human MCF7 cells after 72 hrs by MTT assay; outline: as §1
[3] = Antitumor activity against human EC9706 cells after 72 hrs by MTT assay; outline: as §1
[4] = tested on: HeLa; assay: Antitumor activity against human HeLa cells after 72 hrs by MTT assay; outline: as §1
[5] = Antitumor activity against human SPC-A1 cells after 72 hrs by MTT assay; outline: as §1
[6] = Homo sapiens, PC-3, 72 h, read-out: IC50
[7] = Homo sapiens, MCF7, 72 h, read-out: IC50
[8] = Homo sapiens, EC9706, 72 h, read-out: IC50
[9] = Homo sapiens, HeLa, 72 h, read-out: IC50
[10] = Homo sapiens, SPCA1, 72 h, read-out: IC50

SMILES	IC50 [1, 6]	IC50 [2, 7]	IC50 [3, 8]	IC50 [4, 9]	IC50 [5, 10]	IC50 ([4]; hela)	IC50 ([5]; spc-a1)	IC50 ([1]; pc-3)	IC50 ([2]; mcf7)	IC50 ([3]; ec9706)
CNC(=S)SCC1=CCOC1=O	76.5 µM	83.1 µM	85.4 µM	36.1 µM	43.9 µM					
CCNC(=S)SCC1=CCOC1=O	30.6 µM	80.1 µM	44.4 µM			Not Active	Not Active			
CN(C)C(=S)SCC1=CCOC1=O	147 µM	> 50 µg/mL	182 µM	114 µM	> 50 µg/mL					
CCN(CC)C(=S)SCC1=CCOC1=O	57.1 µM	121 µM	136 µM	1.39 µM	87 µM					
CC(C)NC(=S)SCC1=CCOC1=O	49.4 µM	134 µM	59.4 µM	137 µM	108 µM					
O=C1OCC=C1CSC(=S)NC1CC1	117 µM	94.9 µM	53.6 µM	24.1 µM	57.5 µM					
O=C1OCC=C1CSC(=S)NC1CCCCC1	> 50 µg/mL	180 µM	> 50 µg/mL	150 µM	> 50 µg/mL					
O=C1OCC=C1CSC(=S)N1CCCC1	114 µM	56.4 µM	14.4 µM	2.63 µM	31.4 µM					
CN1CCN(C(=S)SCC2=CCOC2=O)CC1	40.5 µM	86.5 µM	14.3 µM	0.77 µM	53.7 µM					
O=C1OCC=C1CSC(=S)N1CCOCC1	48.8 µM	60.3 µM	26 µM	2.43 µM	37.9 µM					
O=C1OCC=C1CSC(=S)Nc1ccccc1	186 µM	89.9 µM	16.2 µM	111 µM	95.3 µM					
Cc1ccc(NC(=S)SCC2=CCOC2=O)cc1	93.5 µM	97.4 µM	91 µM	5.44 µM	63.8 µM					
O=C1OCC=C1CSC(=S)Nc1ccc(Cl)cc1						Not Active	Not Active	Not Active	Not Active	Not Active
O=C1OCC=C1CSC(=S)NCc1ccccc1	13.7 µM	31.9 µM	34.3 µM	15.1 µM	20.1 µM					
CN(C)C(=S)SCC1=CC(=O)OC1	> 50 µg/mL	159 µM	7.55 µM	> 50 µg/mL	> 50 µg/mL					
CCN(CC)C(=S)SCC1=CC(=O)OC1	> 50 µg/mL	> 50 µg/mL	> 50 µg/mL	21 µM	57.1 µM					
CC(C)N(C(=S)SCC1=CC(=O)OC1)C(C)C	> 50 µg/mL	> 50 µg/mL	49.2 µM	28.5 µM	> 50 µg/mL					
O=C1C=C(CSC(=S)N2CCCC2)CO1	> 50 µg/mL	169 µM	106 µM	> 50 µg/mL	60 µM					
CN1CCN(C(=S)SCC2=CC(=O)OC2)CC1	> 50 µg/mL	> 50 µg/mL	35.8 µM	> 50 µg/mL	> 50 µg/mL					
O=C1C=C(CSC(=S)N2CCOCC2)CO1	> 50 µg/mL	> 50 µg/mL	> 50 µg/mL	> 50 µg/mL						
CN(Cc1ccccc1)C(=S)SCC1=CC(=O)OC1	> 50 µg/mL	> 50 µg/mL	> 50 µg/mL	> 50 µg/mL	> 50 µg/mL					
O=C1CC2(CO1)CSC(=S)N2C1CC1 (centres undefined)	> 50 µg/mL	> 50 µg/mL	> 50 µg/mL	28.7 µM	> 50 µg/mL					
O=C1CC2(CO1)CSC(=S)N2Cc1ccccc1 (centres undefined)	> 50 µg/mL	> 50 µg/mL	> 50 µg/mL	> 50 µg/mL	> 50 µg/mL					
O=C1CC2(CO1)CSC(=S)N2c1ccccc1 (centres undefined)	> 50 µg/mL	134 µM	128 µM	18 µM	101 µM					
Cc1ccc(N2C(=S)SCC23COC(=O)C3)cc1 (centres undefined)	98.1 µM	> 50 µg/mL	> 50 µg/mL	> 50 µg/mL	> 50 µg/mL					
O=C1CC2(CO1)CSC(=S)N2c1ccc(Cl)cc1 (centres undefined)	> 50 µg/mL	> 50 µg/mL	32.6 µM	> 50 µg/mL	> 50 µg/mL					
O=C1CC2(CO1)CSC(=S)N2c1ccc(F)cc1 (centres undefined)	> 50 µg/mL	> 50 µg/mL	> 50 µg/mL	> 50 µg/mL	> 50 µg/mL					
O=C1CC2(CO1)CSC(=S)N2c1ccccc1O (centres undefined)	> 50 µg/mL	> 50 µg/mL	> 50 µg/mL	> 50 µg/mL	> 50 µg/mL					
O=c1[nH]cc(F)c(=O)[nH]1 [FLUOROURACIL]	29.3 µM	7.54 µM	20.3 µM	41.5 µM	26.9 µM					
